A short description of data set [1]: Cytotoxicity against human PK8 cells assessed as reduction in cell viability measured after 24 hrs in presence of glucose by MTT assay. The class given is cell-based. The essentials: (§1)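 Cells grown at 37 °C, 5% CO2 in DMEM with 10% FBS. 2.5 × 10⁴ cells/well were seeded in DMEM for 24 h, then PBS-washed and switched to fresh DMEM (+glucose) or glucose-deprived medium. Compound exposure was 24 h. MTT at 0.5 mg/mL was added for 4 h at 37 °C, then 20% SDS for 12 h at 37 °C. Absorbance read at 570 nm.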

Data set [2] has as its system BXPC-3. As to the kind of experiment: Cytotoxicity against human BxPC3 cells assessed as reduction in cell viability measured after 24 hrs in presence of glucose by MTT assay. The format is cell-based. Conditions: bxpc-3, 24 h. The essentials: as §1
For orientation: Tetrazolium dyes change colour on reduction, which living cells bring about.

Data set [3] relates to BXPC-3. The experiment in a line: Cytotoxicity against human BxPC3 cells assessed as reduction in cell viability measured after 24 hrs under glucose-deprived condition by MTT assay. The class given is functional, cell-based. The essentials: as §1
Data set [4] is filed under the species Homo sapiens. As to the kind of experiment: Inhibition of mitochondrial ATPase in human PANC1 cells assessed as increase in extracellular acidification rate in presence of glucose by seahorse XFe96 analyser based assay. The format is cell-based. The essentials:
(§2)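 Mito stress test on PANC-1 cells: 2 × 10⁴ cells were plated in DMEM overnight. Cells were moved to XF base medium with 1 mM pyruvate and 2 mM GlutaMax, containing 1 g/L glucose (or lacking it for glucose-free runs), then held 30 min at 37 °C without CO2. Injections in order: compound, 1 μM oligomycin, 1 μM FCCP, 0.5 μM rotenone plus 0.5 μM antimycin. OCR and ECAR were taken as mean rates per cycle of 2 min mixing and 3 min acquisition, over 20 or 21 cycles.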

The subject of data set [5] is PSN1. As to the kind of experiment: Cytotoxicity against human PSN1 cells assessed as reduction in cell viability measured after 24 hrs under glucose-deprived condition by MTT assay. The format is functional, cell-based. The essentials:
as §1

Data set [6] concerns PANC-1. As to the kind of experiment: Cytotoxicity against human PANC1 cells assessed as reduction in cell viability measured after 24 hrs in presence of glucose by MTT assay. The class given is cell-based. Conditions: panc-1, 24 h. The essentials:
as §1

For data set [7], the species on record is Homo sapiens. As to the kind of experiment: Cytotoxicity against human PK8 cells assessed as reduction in cell viability measured after 24 hrs under glucose-deprived condition by MTT assay. The class given is functional, cell-based. The essentials: as §1
Data set [8] deals with PSN1. The experiment in a line: Cytotoxicity against human PSN1 cells assessed as reduction in cell viability measured after 24 hrs in presence of glucose by MTT assay. Conditions: psn1, 24 h. The class given is cell-based. The essentials: as §1
The species named for data set [9] is Homo sapiens. As to the kind of experiment: Inhibition of mitochondrial ATPase in human PANC1 cells assessed as decrease in oxygen consumption rate in presence of glucose by seahorse XFe96 analyser based assay. The format is cell-based. The essentials: as §2
Data set [10] has as its system PANC-1. As to the kind of experiment: Cytotoxicity against human PANC1 cells assessed as reduction in cell viability measured after 24 hrs under glucose-deprived condition by MTT assay. The class given is functional, cell-based. The essentials: as §1
For data set [11], the species on record is Homo sapiens. The experiment in a line: Inhibition of mitochondrial ATPase in human PANC1 cells assessed as increase in extracellular acidification rate at 0.6 ug/ml in presence of glucose by seahorse XFe96 analyser based assay. The class given is cell-based. The essentials:
as §2

The species named for data set [12] is Homo sapiens. As to the kind of experiment: Inhibition of mitochondrial ATPase in human PANC1 cells assessed as decrease in oxygen consumption rate at 0.6 ug/ml in absence of glucose by seahorse XFe96 analyser based assay. The class given is cell-based. The essentials: as §2
The species entered for data set [13] is Homo sapiens. As to the kind of experiment: Inhibition of mitochondrial ATPase in human PANC1 cells assessed as increase in extracellular acidification rate at 0.6 ug/ml in absence of glucose by seahorse XFe96 analyser based assay. The class given is cell-based. The essentials: as §2
The species entered for data set [14] is Homo sapiens. As to the kind of experiment: Inhibition of mitochondrial ATPase in human PANC1 cells assessed as decrease in oxygen consumption rate at 0.6 ug/ml in presence of glucose by seahorse XFe96 analyser based assay. The format is cell-based. The essentials:
as §2

The structures appear in SMILES notation. Active and inactive are the calls of the source. The rule behind the calls is not given here. *1 amine or outer side, *2 acyl side, *3 side chain or, on linkers, in order; H or OH if unused. Where a SMILES comes first, the peptide text is derived from it. [ ]: non-standard residue; d: D form. The star is where a group is joined. ξ: configuration not given here. X1 = CCC(=O)C[C@H](O)C[C@@H](C)C[C@H](N[*:1])C(=O)[*:2]; X3 = CCC(=O)CC(O)CC(C)C[C@H](N[*:1])C(=O)[*:2]; Hexenoyl(2E,4S-Me) = CC[C@H](C)/C=C/C(=O)*; Leu(3R-OH) = CC(C)[C@@H](O)[C@H](N)C(=O)O; NH((S)CH(Me)CH2NMe2) = C[C@@H](CN(C)C)N*; Pro(4S-Me) = C[C@@H]1CN[C@H](C(=O)O)C1; X2 = CCC(C)/C=C/C(=O)*; Aib = CC(C)(N)C(=O)O; βAla = NCCC(=O)O; ξA = CC(N)C(=O)O

In the case of `CCC(=O)CC(O)CC(C)C[C@H](NC(=O)[C@@H]1C[C@H](C)CN1C(=O)/C=C/C(C)CC)C(=O)N[C@H](C(=O)NC(C)(C)C(=O)N[C@@H](CC(C)C)C(=O)N[C@@H](CC(C)C)C(=O)NC(C)(C)C(=O)NC(C)(C)C(=O)NCCC(=O)NC(C)C(=O)O)[C@H](O)C(C)C` (stereo partly drawn) (X2-[Pro(4S-Me)][X3][Leu(3R-OH)][Aib]LL[Aib][Aib][βAla][ξA]-OH), the Activity entry (in data set [1]; in the data set on BXPC-3 [2]; in the data set on PANC-1 [6]; in the data set with PSN1 [8]) was “Non-Toxic” throughout. Also, the outcome in the data set on BXPC-3 [3], in the data set on PSN1 [5], in the data set listed under Homo sapiens [7] and with PANC-1 [10] was inactive. Further, the inhibition result in the data set filed under Homo sapiens [4] and in the data set listed under Homo sapiens [9] was “inactive” in each case.

Regarding `CCC(=O)C[C@H](O)C[C@@H](C)C[C@H](NC(=O)[C@@H]1C[C@H](C)CN1C(=O)/C=C/[C@@H](C)CC)C(=O)N[C@H](C(=O)NC(C)(C)C(=O)N[C@@H](CC(C)C)C(=O)N[C@@H](CC(C)C)C(=O)NC(C)(C)C(=O)NC(C)(C)C(=O)NCCC(=O)N[C@@H](C)CN(C)C)[C@H](O)C(C)C` ({Hexenoyl(2E,4S-Me)}-[Pro(4S-Me)][X1][Leu(3R-OH)][Aib]LL[Aib][Aib][βAla]-{NH((S)CH(Me)CH2NMe2)}), the Activity result (in [1]; in the data set on BXPC-3 [2]; in the data set with PSN1 [8]) was “Non-Toxic” in each case. In addition, the inhibition result in the data set listed under Homo sapiens [11], in the data set listed under Homo sapiens [12], in the data set listed under Homo sapiens [4], in the data set listed under Homo sapiens [14] and in the data set filed under Homo sapiens [9] was “Active” each time. The outcome in the data set with BXPC-3 [3], in the data set on PSN1 [5], in the data set listed under Homo sapiens [7] and with PANC-1 [10] was Active. For the same compound, in the data set filed under Homo sapiens [13], the inhibition entry was “inactive”.

The values above are taken from ChEMBL document CHEMBL4316650, “Leucinostatin Y: A Peptaibiotic Produced by the Entomoparasitic Fungus Purpureocillium lilacinum 40-H-28” (J Nat Prod, 2019).
